Results: ChEMBL document CHEMBL1137710, “Synthesis and in vitro antitumor activity of new quinoxaline derivatives” (2009)

Columns and labels:
Type in all cases: functional
[1] = system: NCI-H460; assay: Anticancer activity against human NCI-H460 cells assessed as cell growth at 100 uM after 48 hrs by sulforhodamine B assay; conditions: NCI-H460, 48 h, read-out: Activity
[2] = system: HL-60(TB); assay: Growth inhibition of human HL-60(TB) cells after 48 hrs by sulforhodamine B assay; conditions: HL-60, 48 h
Outline: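 Tested only on compounds active in a three-line prescreen, in the NCI 60-human-tumour-cell-line panel over a 5-log dose range. Values come from dose–response curves as log10 molar GI50, the concentration inhibiting 50% net cell growth. Log10 TGI (total growth inhibition) and log10 LC50 (50% net cell death) were derived too. Mean graph midpoints include insensitive lines at the highest concentration tested.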

[3] = system: SR; assay: Growth inhibition of human SR cells after 48 hrs by sulforhodamine B assay
Outline: (§1)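 Run in the NCI 60-human-tumour-cell-line panel, tested over a 5-log dose range. Dose–response curves gave three values per cell line, each as a log10 molar concentration: GI50 (50% inhibition of net cell growth), TGI (total inhibition of net growth) and LC50 (50% net cell death). The mean graph midpoint is the arithmetic mean over all lines, with insensitive lines entered at the highest concentration tested.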

[4] = system: MOLT-4; assay: Growth inhibition of human MOLT4 cells after 48 hrs by sulforhodamine B assay; conditions: MOLT-4, 48 h
Outline: (§2)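 NCI 60-human-tumor-cell-line panel, with compounds tested over a 5-log dose range. Values are taken from dose-response curves as log10 molar concentrations: GI50 is 50% net growth inhibition, TGI is total growth inhibition, and LC50 is 50% net cell death.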

[5] = system: A549; assay: Growth inhibition of human A549 cells after 48 hrs by sulforhodamine B assay; conditions: A549, 48 h; outline: as §2
[6] = system: EKVX; assay: Growth inhibition of human EKVX cells after 48 hrs by sulforhodamine B assay; outline: as §2
[7] = system: HOP-62; assay: Growth inhibition of human HOP62 cells after 48 hrs by sulforhodamine B assay; conditions: HOP-62, 48 h; outline: as §2
[8] = system: HOP-92; assay: Growth inhibition of human HOP92 cells after 48 hrs by sulforhodamine B assay; conditions: HOP-92, 48 h; outline: as §2
[9] = system: NCI-H226; assay: Growth inhibition of human NCI-H226 cells after 48 hrs by sulforhodamine B assay; conditions: NCI-H226, 48 h; outline: as §2
[10] = system: NCI-H460; assay: Growth inhibition of human NCI-H460 cells after 48 hrs by sulforhodamine B assay; conditions: NCI-H460, 48 h; outline: as §2
[11] = system: HCT-15; assay: Growth inhibition of human HCT15 cells after 48 hrs by sulforhodamine B assay; conditions: HCT-15, 48 h; outline: as §2
[12] = system: HT-29; assay: Growth inhibition of human HT-29 cells after 48 hrs by sulforhodamine B assay; conditions: HT-29, 48 h; outline: as §2
[13] = system: KM12; assay: Growth inhibition of human KM12 cells after 48 hrs by sulforhodamine B assay; conditions: KM12, 48 h; outline: as §2
[14] = system: SNB-75; assay: Growth inhibition of human SNB75 cells after 48 hrs by sulforhodamine B assay; conditions: SNB-75, 48 h; outline: as §1
[15] = system: UACC-257; assay: Growth inhibition of human UACC257 cells after 48 hrs by sulforhodamine B assay; conditions: UACC-257, 48 h; outline: as §1
[16] = system: IGROV-1; assay: Growth inhibition of human IGROV1 cells after 48 hrs by sulforhodamine B assay; conditions: IGROV-1, 48 h; outline: as §2
[17] = system: OVCAR-8; assay: Growth inhibition of human OVCAR8 cells after 48 hrs by sulforhodamine B assay; conditions: OVCAR-8, 48 h; outline: as §2
[18] = system: SK-OV-3; assay: Growth inhibition of human SKOV3 cells after 48 hrs by sulforhodamine B assay; conditions: SK-OV-3, 48 h; outline: as §2
[19] = system: A498; assay: Growth inhibition of human A498 cells after 48 hrs by sulforhodamine B assay; conditions: A498, 48 h; outline: as §2
[20] = system: ACHN; assay: Growth inhibition of human ACHN cells after 48 hrs by sulforhodamine B assay
[21] = system: SN12C; assay: Growth inhibition of human SN12C cells after 48 hrs by sulforhodamine B assay; outline: as §1
[22] = system: TK-10; assay: Growth inhibition of human TK10 cells after 48 hrs by sulforhodamine B assay; conditions: TK-10, 48 h; outline: as §1
[23] = system: UO-31; assay: Growth inhibition of human UO31 cells after 48 hrs by sulforhodamine B assay; conditions: UO-31, 48 h; outline: as §1
[24] = system: PC-3; assay: Growth inhibition of human PC3 cells after 48 hrs by sulforhodamine B assay; conditions: PC-3, 48 h; outline: as §2
[25] = system: DU-145; assay: Growth inhibition of human DU145 cells after 48 hrs by sulforhodamine B assay; conditions: DU-145, 48 h; outline: as §2
[26] = system: BT-549; assay: Growth inhibition of human BT549 cells after 48 hrs by sulforhodamine B assay; conditions: BT-549, 48 h; outline: as §2
[27] = system: MCF7; assay: Growth inhibition of human MCF7 cells after 48 hrs by sulforhodamine B assay; conditions: MCF7, 48 h; outline: as §2
[28] = read-out: pLC50 (the source's name) (converted)

With Nc1cc(N)c2nc(-c3ccccc3)c(Sc3ccc(F)cc3)nc2c1 the growth at 100 µM [1] was 0%, the GI50 [2] was 38.9 µM and the LC50 [2] was > 100 µM. For the same molecule, the TGI ([2]; read-out: pTGI (converted)) was > 100 µM, the GI50 [3] was 35.5 µM and the LC50 (concentration giving 50% net cell death) [3] was > 100 µM. The TGI ([3]; read-out: pTGI (converted)) was > 100 µM, the GI50 [4] was > 100 µM and the LC50 [4] was > 100 µM. The TGI ([4]; read-out: pTGI (converted)) was > 100 µM, the GI50 [5] was 13.5 µM and the LC50 [5] was 70.8 µM. The TGI ([5]; read-out: pTGI (converted)) was 30.9 µM, the GI50 [6] was 20.4 µM and the LC50 (50% net cell kill) [6] was 83.2 µM. For the same molecule, the TGI ([6]; read-out: pTGI (converted)) was 41.7 µM, the GI50 [7] was 16.6 µM and the LC50 [7] was 70.8 µM. The TGI ([7]; read-out: pTGI (converted)) was 34.7 µM, the GI50 [8] was 22.9 µM and the LC50 (50% net cell death) [8] was > 100 µM. For the same molecule, the TGI ([8]; read-out: pTGI (converted)) was 55 µM, the GI50 [9] was 19.1 µM and the LC50 [9] was > 100 µM. The TGI ([9]; read-out: pTGI (converted)) was 46.8 µM, the GI50 [10] was 21.9 µM and the LC50 (50% net cell kill) [10] was > 100 µM. It also gave a TGI ([10]; read-out: pTGI (converted)) of 66.1 µM, a GI50 [11] of 13.5 µM and an LC50 [11] of 56.2 µM. The TGI ([11]; read-out: pTGI (converted)) was 27.5 µM, the GI50 [12] was 17.8 µM and the LC50 [12] was > 100 µM. The TGI ([12]; read-out: pTGI (converted)) was 45.7 µM, the GI50 [13] was 20.9 µM and the LC50 (50% net cell kill) [13] was > 100 µM. For the same molecule, the TGI ([13]; read-out: pTGI (converted)) was 49 µM, the GI50 [14] was 20.9 µM and the LC50 [14] was > 100 µM. The TGI ([14]; read-out: pTGI (converted)) was 47.9 µM, the GI50 [15] was 16.6 µM and the CC50 [15, 28] was 60.3 µM. For the same molecule, the TGI ([15]; read-out: pTGI (converted)) was 31.6 µM, the GI50 [16] was 25.1 µM and the CC50 [16, 28] was > 100 µM. For the same molecule, the TGI ([16]; read-out: pTGI (converted)) was > 100 µM, the GI50 [17] was 16.6 µM and the CC50 [17, 28] was 72.4 µM. The TGI ([17]; read-out: pTGI (converted)) was 34.7 µM, the GI50 [18] was 15.8 µM and the CC50 [18, 28] was 63.1 µM. For the same molecule, the TGI ([18]; read-out: pTGI (converted)) was 31.6 µM, the GI50 [19] was > 100 µM and the CC50 [19, 28] was > 100 µM. The TGI ([19]; read-out: pTGI (converted)) was > 100 µM, the GI50 [20] was > 100 µM and the CC50 [20, 28] was > 100 µM. For the same molecule, the TGI ([20]; read-out: pTGI (converted)) was > 100 µM, the GI50 [21] was > 100 µM and the CC50 [21, 28] was > 100 µM. The TGI ([21]; read-out: pTGI (converted)) was > 100 µM, the GI50 [22] was > 100 µM and the CC50 [22, 28] was > 100 µM. The TGI ([22]; read-out: pTGI (converted)) was > 100 µM, the GI50 [23] was > 100 µM and the CC50 [23, 28] was > 100 µM. For the same molecule, the TGI ([23]; read-out: pTGI (converted)) was > 100 µM, the GI50 [24] was > 100 µM and the CC50 [24, 28] was > 100 µM. The TGI ([24]; read-out: pTGI (converted)) was > 100 µM, the GI50 [25] was > 100 µM and the CC50 [25, 28] was > 100 µM. For the same molecule, the TGI ([25]; read-out: pTGI (converted)) was > 100 µM, the GI50 [26] was 21.9 µM and the CC50 [26, 28] was 89.1 µM. The TGI ([26]; read-out: pTGI (converted)) was 43.7 µM, the GI50 [27] was 20 µM and the CC50 [27, 28] was > 100 µM. The TGI ([27]; read-out: pTGI (converted)) was 63.1 µM.
